Active and inactive are the calls of the source. No cut-off for these calls is given here.
Assays:
[1] = molecular target: T1, Quinolone resistance protein NorA (Staphylococcus aureus) (UniProt P0A0J7); assay: Inhibition of Staphylococcus aureus SAK2378 norA assessed as potentiation of CPX-induced antimicrobial activity up to 100 ug/ml by checkerboard assay
T1 sequence (whole entry): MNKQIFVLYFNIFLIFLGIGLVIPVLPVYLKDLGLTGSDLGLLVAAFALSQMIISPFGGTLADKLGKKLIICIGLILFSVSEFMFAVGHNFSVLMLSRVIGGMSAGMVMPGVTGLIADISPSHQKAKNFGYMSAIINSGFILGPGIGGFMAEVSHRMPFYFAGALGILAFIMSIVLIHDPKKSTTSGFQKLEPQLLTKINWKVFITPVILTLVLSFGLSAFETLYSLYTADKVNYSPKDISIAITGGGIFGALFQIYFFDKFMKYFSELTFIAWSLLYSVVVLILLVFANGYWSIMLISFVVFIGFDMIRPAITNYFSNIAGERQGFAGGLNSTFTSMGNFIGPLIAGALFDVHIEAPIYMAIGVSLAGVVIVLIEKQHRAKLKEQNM
Summary of the method: (§1)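 Checkerboard microdilution of compound against CPX, with MICs set by CLSI microdilution. Applies to S. aureus SA-1199B and SA-K2378. Compound alone was tested up to 100 µg/mL. The read-out is fold reduction of the CPX MIC.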

[2] = molecular target: T1, Quinolone resistance protein NorA (Staphylococcus aureus); assay: Inhibition of NorA in Staphylococcus aureus SA1199B harboring GrlA A116E mutant assessed as potentiation of CPX-induced antimicrobial activity up to 100 ug/ml by checkerboard assay; summary of the method: as §1
[3] = molecular target: T1, Quinolone resistance protein NorA (Staphylococcus aureus); assay: Inhibition of NorA in Staphylococcus aureus SA1199B harboring GrlA A116E mutant assessed as inhibition of ethidium bromide efflux at 50 uM measured after 5 mins by fluorometric method relative to control
Summary of the method: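 S. aureus SA-1199B; test compounds at 50 µM. EtBr loss was measured fluorometrically in their presence and compared with their absence to give percentage reduction in efflux.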

[4] = molecular target: Quinolone resistance protein NorA (Staphylococcus aureus, UniProt P0A0J7, A116E); assay: Inhibition of NorA in Staphylococcus aureus SA1199B harboring GrlA A116E mutant assessed as inhibition of ethidium bromide efflux after 5 mins by fluorometric method
Summary of the method: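 S. aureus SA-1199B; EtBr loss measured fluorometrically, with compound present versus absent, giving percentage reduction in efflux. Increasing inhibitor concentrations were tested, and IC50 was read by inspecting the dose-response plots.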

| SMILES | inhibition [1] | inhibition [2] | inhibition [3] [%] | IC50 [4] [µM] |
| --- | --- | --- | --- | --- |
| COC(=O)[C@H]1[C@H]2C[C@@H]3c4[nH]c5cc(OC)ccc5c4CCN3C[C@H]2C[C@@H](OC(=O)c2cc(OC)c(OC)c(OC)c2)[C@@H]1OC | Active | Active |  |  |
| CCN(CCCCOC(=O)c1ccc(OC)c(OC)c1)C(C)Cc1ccc(OC)cc1 (centres undefined) |  |  | 45.2 |  |
| Cc1nc(Nc2ncc(C(=O)Nc3c(C)cccc3Cl)s2)cc(N2CCN(CCO)CC2)n1 [DASATINIB] |  |  | 95.8 | 11.5 |
| Cc1ccc(-n2nc(C(C)(C)C)cc2NC(=O)Nc2ccc(OCCN3CCOCC3)c3ccccc23)cc1 |  |  | 47 |  |
| COc1cc2ncnc(Nc3ccc(F)c(Cl)c3)c2cc1OCCCN1CCOCC1 [GEFITINIB] |  |  | 94.2 | 9.7 |
| CCCOc1ccc(-c2cc(OCCN(CC)CC)c3ccccc3n2)cc1 | Active | Active |  |  |
| CCCc1nn(C)c2c(=O)[nH]c(-c3cc(S(=O)(=O)N4CCN(C)CC4)ccc3OCC)nc12 |  |  | 22.9 |  |
| CCOC(=O)Nc1ccc2c(c1)N(C(=O)CCN1CCOCC1)c1ccccc1S2 |  |  | 23.7 |  |
| COC(=O)C1=C(C)NC(C)=C(C(=O)OCCN(C)Cc2ccccc2)C1c1cccc([N+](=O)[O-])c1 (centres undefined) [NICARDIPINE] |  |  | 77.1 | 22.8 |

Reference: ChEMBL document CHEMBL4043064, “Pharmacophore-Based Repositioning of Approved Drugs as Novel Staphylococcus aureus NorA Efflux Pump Inhibitors” (J Med Chem, 2017)
